Measurements from article PMC3738144 (British Journal of Cancer, 2013).
Values belong to the molecule of their own block, whether it stands above or below them.

Tests used:
[1] = Plasma pharmacokinetics of lenvatinib, carboplatin and paclitaxel; type: in vivo; settings: human
[2] = system: patients with stage IIIB/IV NSCLC; assay: Safety assessment: adverse events graded by CTCAE version 3.0; type: in vivo, human
[3] = system: patients with stage IIIB/IV NSCLC; type: in vivo, human
[4] = system: plasma angiogenic proteins and cytokines; assay: Plasma biomarker; type: in vivo, human; settings: median (minimum–maximum), lenvatinib with carboplatin/paclitaxel
[5] = system: NSCLC (stage IIIB/IV) target lesions; assay: Antitumor activity by RECIST version 1.0; type: in vivo, human
Summary of the method: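 Chemotherapy-naïve stage IIIB/IV NSCLC patients (20–74 y, ECOG 0–1, ≥1 measurable lesion) took oral test compound continuously BID. […] Investigators assessed tumours by RECIST 1.0 every two cycles. PFS ran from treatment start to PD or death (Kaplan–Meier).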

[6] = 4 mg BID (n=22) with carboplatin/paclitaxel
[7] = 4 mg level (22 patients) with carboplatin/paclitaxel
[8] = 6 mg BID (n=6) with carboplatin/paclitaxel

clearance ([1]; intravenous, CL, paclitaxel 200 mg m^−2, with lenvatinib 4 mg BID (n=6), mean±s.d.): 240 mL/min | Vd ([1]; intravenous, Vss, paclitaxel 200 mg m^−2, with lenvatinib 4 mg BID (n=6), mean±s.d.): 69.1 ± 27.7 L | half-life ([1]; intravenous, t1/2, paclitaxel 200 mg m^−2, with lenvatinib 4 mg BID (n=6), mean±s.d.): 6.65 ± 0.39 h
Structure (SMILES): CC(=O)O[C@H]1C(=O)[C@@]2(C)[C@H]([C@H](OC(=O)c3ccccc3)[C@]3(O)C[C@H](OC(=O)[C@H](O)[C@@H](NC(=O)c4ccccc4)c4ccccc4)C(C)=C1C3(C)C)[C@]1(OC(C)=O)CO[C@@H]1C[C@@H]2O [Paclitaxel, reference compound]

Structure (SMILES): COc1cc2nccc(Oc3ccc(NC(=O)NC4CC4)c(Cl)c3)c2cc1C(N)=O [lenvatinib, Lenvatinib]
patients with a treatment-related serious AE ([2]; 4 mg BID): 7 n | Anaemia Grade 3, treatment-related adverse event [2, 6]: 3 (14) n (%) | Anaemia Grade 4, treatment-related adverse event [2, 6]: 0 n (%) | Anal abscess Grade 3, treatment-related adverse event [2, 6]: 1 (5) n (%) | Anal abscess Grade 4, treatment-related adverse event [2, 6]: 0 n (%) | Decreased appetite Grade 3, treatment-related adverse event [2, 6]: 1 (5) n (%) | Decreased appetite Grade 4, treatment-related adverse event [2, 6]: 0 n (%) | Diarrhoea Grade 3, treatment-related adverse event [2, 6]: 1 (5) n (%) | Diarrhoea Grade 4, treatment-related adverse event [2, 6]: 0 n (%) | Febrile neutropenia Grade 3, treatment-related adverse event [2, 6]: 5 (23) n (%) | Febrile neutropenia Grade 4, treatment-related adverse event [2, 6]: 0 n (%) | Gingival infection Grade 3, treatment-related adverse event [2, 6]: 1 (5) n (%) | Gingival infection Grade 4, treatment-related adverse event [2, 6]: 0 n (%) | Hypertension Grade 3, treatment-related adverse event [2, 6]: 8 (36) n (%) | Hypertension Grade 4, treatment-related adverse event [2, 6]: 0 n (%) | Hypocalcemia Grade 3, treatment-related adverse event [2, 6]: 1 (5) n (%) | Hypocalcemia Grade 4, treatment-related adverse event [2, 6]: 0 n (%) | Hyponatremia Grade 3, treatment-related adverse event [2, 6]: 1 (5) n (%) | Hyponatremia Grade 4, treatment-related adverse event [2, 6]: 0 n (%) | Leukopenia Grade 3, treatment-related adverse event [2, 6]: 10 (46) n (%) | Leukopenia Grade 4, treatment-related adverse event [2, 6]: 1 (5) n (%) | Lymphopenia Grade 3, treatment-related adverse event [2, 6]: 1 (5) n (%) | Lymphopenia Grade 4, treatment-related adverse event [2, 6]: 0 n (%) | Nausea Grade 3, treatment-related adverse event [2, 6]: 1 (5) n (%) | Nausea Grade 4, treatment-related adverse event [2, 6]: 0 n (%) | Neurogenic bladder Grade 3, treatment-related adverse event [2, 6]: 1 (5) n (%) | Neurogenic bladder Grade 4, treatment-related adverse event [2, 6]: 0 n (%) | Neutropenia Grade 3, treatment-related adverse event [2, 6]: 0 n (%) | Neutropenia Grade 4, treatment-related adverse event [2, 6]: 21 (95) n (%) | Peripheral sensory neuropathy Grade 3, treatment-related adverse event [2, 6]: 1 (5) n (%) | Peripheral sensory neuropathy Grade 4, treatment-related adverse event [2, 6]: 0 n (%) | Pneumonia Grade 3, treatment-related adverse event [2, 6]: 1 (5) n (%) | Pneumonia Grade 4, treatment-related adverse event [2, 6]: 0 n (%) | Proteinuria Grade 3, treatment-related adverse event [2, 6]: 2 (9) n (%) | Proteinuria Grade 4, treatment-related adverse event [2, 6]: 0 n (%) | Pyelonephritis Grade 3, treatment-related adverse event [2, 6]: 1 (5) n (%) | Pyelonephritis Grade 4, treatment-related adverse event [2, 6]: 0 n (%) | Syncope Grade 3, treatment-related adverse event [2, 6]: 0 n (%) | Syncope Grade 4, treatment-related adverse event [2, 6]: 0 n (%) | Thrombocytopenia Grade 3, treatment-related adverse event [2, 6]: 4 (18) n (%) | Thrombocytopenia Grade 4, treatment-related adverse event [2, 6]: 2 (9) n (%) | Thrombosis Grade 3, treatment-related adverse event [2, 6]: 1 (5) n (%) | Thrombosis Grade 4, treatment-related adverse event [2, 6]: 0 n (%) | Vomiting Grade 3, treatment-related adverse event [2, 6]: 1 (5) n (%) | Vomiting Grade 4, treatment-related adverse event [2, 6]: 0 n (%) | Weight decreased Grade 3, treatment-related adverse event [2, 6]: 1 (5) n (%) | Weight decreased Grade 4, treatment-related adverse event [2, 6]: 0 n (%) | alopecia incidence (all grades) [2, 7]: 95% | arthralgia incidence (all grades) [2, 7]: 95% | grade 3 or 4 febrile neutropenia [2, 7]: 23% | grade 3 or 4 hypertension [2, 7]: 36% | grade 3 or 4 leukopenia [2, 7]: 50% | grade 3 or 4 neutropenia [2, 7]: 95% | grade 3 or 4 thrombocytopenia [2, 7]: 27% | leukopenia incidence (all grades) [2, 7]: 95% | neutropenia incidence (all grades) [2, 7]: 95% | peripheral sensory neuropathy incidence (all grades) [2, 7]: 95% | patients with a treatment-related serious AE ([2]; 6 mg BID): 2 n | Anaemia Grade 3, treatment-related adverse event [2, 8]: 0 n (%) | Anaemia Grade 4, treatment-related adverse event [2, 8]: 0 n (%) | Anal abscess Grade 3, treatment-related adverse event [2, 8]: 0 n (%) | Anal abscess Grade 4, treatment-related adverse event [2, 8]: 0 n (%) | Decreased appetite Grade 3, treatment-related adverse event [2, 8]: 0 n (%) | Decreased appetite Grade 4, treatment-related adverse event [2, 8]: 0 n (%) | Diarrhoea Grade 3, treatment-related adverse event [2, 8]: 0 n (%) | Diarrhoea Grade 4, treatment-related adverse event [2, 8]: 0 n (%) | Febrile neutropenia Grade 3, treatment-related adverse event [2, 8]: 1 (17) n (%) | Febrile neutropenia Grade 4, treatment-related adverse event [2, 8]: 0 n (%) | Gingival infection Grade 3, treatment-related adverse event [2, 8]: 1 (17) n (%) | Gingival infection Grade 4, treatment-related adverse event [2, 8]: 0 n (%) | Hypertension Grade 3, treatment-related adverse event [2, 8]: 4 (67) n (%) | Hypertension Grade 4, treatment-related adverse event [2, 8]: 0 n (%) | Hypocalcemia Grade 3, treatment-related adverse event [2, 8]: 0 n (%) | Hypocalcemia Grade 4, treatment-related adverse event [2, 8]: 0 n (%) | Hyponatremia Grade 3, treatment-related adverse event [2, 8]: 0 n (%) | Hyponatremia Grade 4, treatment-related adverse event [2, 8]: 0 n (%) | Leukopenia Grade 3, treatment-related adverse event [2, 8]: 2 (33) n (%) | Leukopenia Grade 4, treatment-related adverse event [2, 8]: 1 (17) n (%) | Lymphopenia Grade 3, treatment-related adverse event [2, 8]: 0 n (%) | Lymphopenia Grade 4, treatment-related adverse event [2, 8]: 0 n (%) | Nausea Grade 3, treatment-related adverse event [2, 8]: 0 n (%) | Nausea Grade 4, treatment-related adverse event [2, 8]: 0 n (%) | Neurogenic bladder Grade 3, treatment-related adverse event [2, 8]: 0 n (%) | Neurogenic bladder Grade 4, treatment-related adverse event [2, 8]: 0 n (%) | Neutropenia Grade 3, treatment-related adverse event [2, 8]: 0 n (%) | Neutropenia Grade 4, treatment-related adverse event [2, 8]: 5 (83) n (%) | Peripheral sensory neuropathy Grade 3, treatment-related adverse event [2, 8]: 0 n (%) | Peripheral sensory neuropathy Grade 4, treatment-related adverse event [2, 8]: 0 n (%) | Pneumonia Grade 3, treatment-related adverse event [2, 8]: 2 (33) n (%) | Pneumonia Grade 4, treatment-related adverse event [2, 8]: 0 n (%) | Proteinuria Grade 3, treatment-related adverse event [2, 8]: 0 n (%) | Proteinuria Grade 4, treatment-related adverse event [2, 8]: 0 n (%) | Pyelonephritis Grade 3, treatment-related adverse event [2, 8]: 0 n (%) | Pyelonephritis Grade 4, treatment-related adverse event [2, 8]: 0 n (%) | Syncope Grade 3, treatment-related adverse event [2, 8]: 1 (17) n (%) | Syncope Grade 4, treatment-related adverse event [2, 8]: 0 n (%) | Thrombocytopenia Grade 3, treatment-related adverse event [2, 8]: 0 n (%) | Thrombocytopenia Grade 4, treatment-related adverse event [2, 8]: 0 n (%) | Thrombosis Grade 3, treatment-related adverse event [2, 8]: 0 n (%) | Thrombosis Grade 4, treatment-related adverse event [2, 8]: 0 n (%) | Vomiting Grade 3, treatment-related adverse event [2, 8]: 0 n (%) | Vomiting Grade 4, treatment-related adverse event [2, 8]: 0 n (%) | Weight decreased Grade 3, treatment-related adverse event [2, 8]: 0 n (%) | Weight decreased Grade 4, treatment-related adverse event [2, 8]: 0 n (%) | SAE febrile neutropenia ([2]; all 28 patients): 7% | SAE pneumonia ([2]; all 28 patients): 7% | deaths ([2]; all 28 patients): No deaths were reported | patients with a treatment-related serious AE ([2]; all 28 patients (4 and 6 mg BID)): Nine | changes in mean QT interval and QTcF ([2]; combination or maintenance therapy): no changes of clinical importance | dose-limiting toxicities (DLTs) ([3]; 4 mg BID (n=6), dose-finding cohort): No DLTs | maximum tolerated dose (MTD) of lenvatinib ([3]; oral, with carboplatin (AUC 6)/paclitaxel (200 mg m^−2) day 1 every 3 weeks, advanced NSCLC): 4 mg BID | FGF-2 plasma, observed value ([4]; Cycle 1 day 8 (n=26)): 17.2 (7–59) pg ml^−1 | G-CSF plasma, observed value ([4]; Cycle 1 day 8 (n=26)): 7.6 (3–27) pg ml^−1 | HGF plasma, observed value ([4]; Cycle 1 day 8 (n=26)): 244.0 (163–353) pg ml^−1 | PDGF-B plasma, observed value ([4]; Cycle 1 day 8 (n=26)): 237.9 (14–2849) pg ml^−1 | SCF plasma, observed value ([4]; Cycle 1 day 8 (n=26)): 101.0 (54–173) pg ml^−1 | FGF-2 plasma, observed value ([4]; Cycle 1 day 22 (n=26)): 16.0 (7–57) pg ml^−1 | G-CSF plasma, observed value ([4]; Cycle 1 day 22 (n=26)): 7.5 (2–17) pg ml^−1 | IL-8 plasma, observed value ([4]; Cycle 1 day 22 (n=26)): 4.4 (3–15) pg ml^−1 | SCF plasma, observed value ([4]; Cycle 1 day 22 (n=26)): 102.9 (43–184) pg ml^−1 | SDF1α plasma, observed value ([4]; Cycle 1 day 22 (n=26)): 76.9 (30–140) pg ml^−1 | Cmax ([1]; oral, 4 mg): 97.5 ± 38.4 ng/mL | Tmax ([1]; oral, 4 mg, tmax, lenvatinib in plasma, lenvatinib 4 mg BID (n=6) with carboplatin/paclitaxel, median (minimum–maximum)): 4.18 h | Cmax ([1]; oral, 6 mg): 138 ± 35.3 ng/mL | Tmax ([1]; oral, 6 mg, Median time of maximum concentration (tmax), lenvatinib, across 4 and 6 mg BID groups): 4.18 to 4.27 h | AUC(0-t) ([1]; oral, 6 mg, mean AUC(0−t), lenvatinib, across 4 and 6 mg BID groups): 692 to 848 ng·h/mL | Best response CR [5, 6]: 1 (5) n (%) | Best response NE [5, 6]: 1 (5) n (%) | Best response PD [5, 6]: 1 (5) n (%) | Best response PR [5, 6]: 14 (64) n (%) | Best response SD [5, 6]: 5 (23) n (%) | ORR (CR+PR) [5, 6]: 15 (68) n (%) | Median PFS ([5]; 4 mg BID groups with carboplatin/paclitaxel): 9.0 months | Best response CR [5, 8]: 0 (0) n (%) | Best response NE [5, 8]: 2 (33) n (%) | Best response PD [5, 8]: 0 (0) n (%) | Best response PR [5, 8]: 2 (33) n (%) | Best response SD [5, 8]: 2 (33) n (%) | ORR (CR+PR) [5, 8]: 2 (33) n (%) | complete response ([5]; 22 patients at the 4 mg level): 5% | partial response ([5]; 22 patients at the 4 mg level): 64% | Best response CR ([5]; Total (n=28)): 1 (4) n (%) | Best response NE ([5]; Total (n=28)): 3 (11) n (%) | Best response PD ([5]; Total (n=28)): 1 (4) n (%) | Best response PR ([5]; Total (n=28)): 16 (57) n (%) | Best response SD ([5]; Total (n=28)): 7 (25) n (%) | ORR (CR+PR) ([5]; Total (n=28)): 17 (61) n (%) | Median PFS ([5]; total): 9.0 months | median duration of response ([5]; total): 7.0 months
